Apaf1 inhib: inhibitors of human Apaf-1 apoptosome, primary screen, biochemical, DEVD-Rh110 fluorescence, uHTS | Apoptotic protease-activating factor 1 (Homo sapiens), O14727 | inhibition, % at 20 µM | reconstituted apoptosome caspase-3 activity | 330,000 tested, 0.71% active | AID 489030, 2010; active = inhibition of at least 40% at 20 µM
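System – cell-free apoptosome with Apaf-1, procaspase-3 and caspase-9 · Buffer or medium – pH 7.5 Hepes buffer with CHAPS, BSA, DTT · Also added – cytochrome c with DEVD-Rh110 · Times – 30 min compound preincubation, 50 min activation, room temperature · Technique – Rh110 fluorescence intensity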
PRMT1 FP inh: PRMT1 methyltransferase inhibitors, primary screen, biochemical, fluorescence polarization; inhibition, % at 2.79 µM; recombinant PRMT1, activity-based probe fluorescence polarization; 370,000 tested, 1.3% active; AID 652257, 2013;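 active = inhibition above about 21% made by adding two undisclosed values, limit read from the data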
Target sequence (Q99873 whole entry, looked up): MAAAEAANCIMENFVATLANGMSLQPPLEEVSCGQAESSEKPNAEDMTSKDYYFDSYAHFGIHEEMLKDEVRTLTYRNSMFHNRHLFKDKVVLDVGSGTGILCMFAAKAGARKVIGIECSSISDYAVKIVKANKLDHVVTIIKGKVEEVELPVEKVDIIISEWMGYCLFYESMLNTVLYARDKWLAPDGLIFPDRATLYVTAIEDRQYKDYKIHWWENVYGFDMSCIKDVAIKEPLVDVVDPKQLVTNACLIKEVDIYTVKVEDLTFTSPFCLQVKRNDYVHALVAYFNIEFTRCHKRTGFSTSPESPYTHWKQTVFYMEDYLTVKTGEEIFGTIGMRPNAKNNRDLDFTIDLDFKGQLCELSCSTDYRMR
PAD4 FP inh: human PAD4 inhibitors, primary screen, biochemical, fluorescence polarization, 1536-well format; recombinant PAD4, RCA probe fluorescence polarization; inhibition, % at 6.36 µM; 330,000 tested, 0.41% active; Protein-arginine deiminase type-4 (Homo sapiens), Q9UM07; AID 485272, 2010;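 active = percent inhibition above a cutoff equal to the mean of all tested compounds plus 3 SD, cut at about 15% in these data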
TDP2 inh: human TDP2 enzyme inhibitors, primary screen, biochemical, epi absorbance, recombinant enzyme; T5PNP hydrolysis, p-nitrophenol absorbance 415 nm; AID 720702, 2013; Tyrosyl-DNA phosphodiesterase 2 (Homo sapiens), O95551; inhibition, % at 12.8 µM; 370,000 tested, 0.34% active;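 active = inhibition above the mean of all tested compounds plus 3 SD, set per campaign, cut at about 25% in these data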
Target sequence (O95551 whole entry, looked up): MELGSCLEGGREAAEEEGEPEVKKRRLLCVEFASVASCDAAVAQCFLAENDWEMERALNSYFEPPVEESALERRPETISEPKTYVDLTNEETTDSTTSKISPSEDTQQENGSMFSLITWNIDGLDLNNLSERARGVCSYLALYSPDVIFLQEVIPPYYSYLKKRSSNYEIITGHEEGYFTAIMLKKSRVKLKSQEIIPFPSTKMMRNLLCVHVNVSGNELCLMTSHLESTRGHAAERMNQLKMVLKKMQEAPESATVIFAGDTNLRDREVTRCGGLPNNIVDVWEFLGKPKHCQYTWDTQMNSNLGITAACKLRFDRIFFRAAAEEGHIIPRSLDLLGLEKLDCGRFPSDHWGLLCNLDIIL
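Evaluation: % inhibition relative to enzyme-containing and enzyme-free wells. Material: recombinant human TDP2. Benchmarks: enzyme-free and DMSO wells. Timing: enzyme reaction with compound for 2 h at 37 °C. Compound dosing: 12.8 µM only. Measured by: p-Nitrophenol epi absorbance. Reagent: T5PNP substrate at 5 mM, a TopII-DNA adduct mimic. Replication: single well per compound.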
GSTO1 counter: inhibitors of recombinant GSTO1, primary screen, counter-screen for RBBP9 inhibitor project, biochemical, fluorescence polarization | activity-based probe fluorescence polarization | inhibition, % at 5.96 µM | 300,000 tested, 1.1% active;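 active = inhibition above the campaign mean inhibition plus 3 SD, cut at about 35% in these data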
GSTO1 inh conf: GSTO1 inhibitor hit confirmation, counter-screen for RBBP9 inhibitor project, biochemical, fluorescence polarization, triplicate. 2,400 tested, 54% active. inhibition, % at 5.96 µM. shares compounds with GSTO1 counter. recombinant GSTO1, probe fluorescence polarization;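 active = inhibition above the primary screen's cutoff, its mean inhibition plus 3 SD, cut at about 35% in these data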;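 note: loss of polarization as inhibitors block binding of rhodamine sulfonate ester activity probe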
PAD4 FP conf: human PAD4 inhibitors, confirmation, biochemical, fluorescence polarization. shares compounds with PAD4 FP inh. recombinant PAD4, RCA probe fluorescence polarization. inhibition, % at 6.36 µM. 1,200 tested, 28% active. AID 488796, 2010;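 active = mean inhibition across replicates above the hit cutoff set by the earlier primary screen, cut at about 15% in these data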;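 note: inhibitors block active-site labeling by the probe so polarization falls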
Apaf-1 inh conf: Apaf-1 inhibitors, single-dose retest, confirmation, biochemical, fluorescence, DEVD-Rh110, 20 µM. 1,800 tested, 25% active. shares compounds with Apaf1 inhib. AID 504614, 2011. reconstituted apoptosome, caspase-3 DEVD-Rh110 fluorescence. inhibition, % at 20 µM;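 active = mean inhibition of at least 40% at 20 µM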
Rh110 quench: Rh110 fluorescence interference by putative Apaf-1 inhibitors, confirmation, artefact control for Apaf-1 inhibitor project, biochemical, 20 µM; shares compounds with Apaf1 inhib; quenched caspase reaction; activation (fluorescence interference), % at 20 µM; 1,800 tested, under 10 active; AID 504615, 2011;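 active = signal rise of 40% or more at 20 µM, treated as a fluorescence artifact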
Apaf1 inh interf: fluorescence interference of Apaf-1 inhibitor hits, dose response, artefact control for Apaf-1 inhibitor project | shares compounds with Apaf1 inhib | fluorescence interference counterscreen, Apaf-1 assay format | IC50, µM | 460 tested, under 10 active | AID 588538, 2011; call rule not given here
Each line names hits and unclear results; the compound was inactive in the other large screens (follow-up assays come after a bar, where shown). Sampled rows, rich in hits. Any-hit rate of the full collection: about 2.6%.

O=C(NCCCN1CCN(Cc2ccccc2)CC1)c1nnc(Cc2c(F)cccc2Cl)o1	none
CC1=NN(c2ccc(C(F)(F)F)cn2)C(=O)C1	Apaf1 inhib 62, GSTO1 counter 44 | GSTO1 inh conf inactive | Apaf-1 inh conf 61 | Rh110 quench inactive | Apaf1 inh interf inactive
CCOC(=O)c1c(C)oc2c1c(C=NCCC(=O)O)c(O)c1ccccc12	Apaf1 inhib 81, GSTO1 counter 43 | GSTO1 inh conf 47 | Apaf-1 inh conf 59 | Rh110 quench inactive | Apaf1 inh interf inactive
CCOc1ccc(NC(=O)Nc2ccc3nsnc3c2)cc1	none
COc1ccc(C2C(C#N)=C(C)NC3=C2C(=O)c2ccccc23)cc1 (stereo unspecified)	none
N#Cc1c(NC(=S)NC(=O)c2ccccc2)sc2c1CCC2	none
COC(=O)[C@]12C[C@H](CC(=O)N3CCC(c4ccccc4)CC3)C(=O)N(CCc3ccc(OC)c(OC)c3)C1=C[C@H](C1CCCC1)O[C@@H]2C	none (no result: Apaf1 inhib, PAD4 FP inh, GSTO1 counter)
O=C1C(=O)c2ccc(-c3ccccc3)cc2-c2ccccc21	Apaf1 inhib 98, GSTO1 counter 87 | GSTO1 inh conf 91 | Apaf-1 inh conf 100 | Rh110 quench inactive | Apaf1 inh interf inactive
CC(=O)N(C1=C(N)C(=O)c2ccccc2C1=O)C(C)C	none
CC(=O)Oc1ccc2c(c1)Oc1cc(OC(C)=O)ccc1C21OC(=O)c2ccccc21	PAD4 FP inh 99, GSTO1 counter 72 (no result: PRMT1 FP inh, TDP2 inh) | GSTO1 inh conf 84 | PAD4 FP conf 128
Cc1c(C(=O)c2ccc(F)cc2F)c2ccccn2c1CCc1ccccn1	none (no result: Apaf1 inhib, PAD4 FP inh, GSTO1 counter)
Cc1oc2c(c1C(=O)O)C(=O)c1ccccc1C2=O	Apaf1 inhib 79, GSTO1 counter 61 | GSTO1 inh conf 62 | Apaf-1 inh conf 69 | Rh110 quench inactive | Apaf1 inh interf inactive
CN(C(=S)Nc1ccc(Oc2ccccc2)cc1)c1ccc(O)cc1	PAD4 FP inh 25, GSTO1 counter 79 (no result: Apaf1 inhib) | GSTO1 inh conf inactive | PAD4 FP conf inactive
O=C(CSc1nc2ccccc2c(=O)n1CCCO)NCc1ccccc1	none
CCc1ccc(S(=O)(=O)/N=C2/C=C(Sc3ncn[nH]3)C(=O)c3ccccc32)cc1	PAD4 FP inh 37, GSTO1 counter 83 (no result: Apaf1 inhib, PRMT1 FP inh, TDP2 inh) | GSTO1 inh conf 89 | PAD4 FP conf 22
O=C1c2ccccc2C(=O)c2c1cccc2N1CCCC1	PAD4 FP inh 28, GSTO1 counter 56 (no result: Apaf1 inhib) | GSTO1 inh conf inactive | PAD4 FP conf inactive
CCOC(=O)[C@@]12CN(C(=O)OC(C)(C)C)CC=C1N(Cc1ccc(OC)cc1)C(=O)[C@H]2CC(=O)NCc1ccccc1	none (no result: Apaf1 inhib, PAD4 FP inh, GSTO1 counter)
O=C1Nc2ccccc2-n2nnnc2C1N1CCN(C(=O)c2ccco2)CC1 (stereo unspecified)	none (no result: Apaf1 inhib, PAD4 FP inh, GSTO1 counter)
COc1cccc(-n2nnc3c(=O)n(CC(=O)N4CCC(C)CC4)cnc32)c1	none
CC(C)C[C@H]1COc2cc(Br)ccc2S(=O)(=O)N1Cc1cn(CCC2OCCO2)nn1	none (no result: Apaf1 inhib, PAD4 FP inh, GSTO1 counter)
Cc1[nH]n(-c2ccccc2)c(=O)c1C(C[N+](=O)[O-])c1ccc(Br)cc1 (stereo unspecified)	Apaf1 inhib 87, GSTO1 counter 45 | GSTO1 inh conf inactive | Apaf-1 inh conf 96 | Rh110 quench inactive | Apaf1 inh interf inactive
O=C1C(c2ccccc2)=[N+]([O-])c2ccccc21	Apaf1 inhib 85, GSTO1 counter 64 | GSTO1 inh conf 48 | Apaf-1 inh conf 87 | Rh110 quench inactive | Apaf1 inh interf inactive
CN(C)CC(=O)N[C@H]1C[C@@H]2O[C@@H](CO)CC[C@@H]2O[C@@H]1CCc1ccc(-c2ccc(F)cc2)cc1	none (no result: Apaf1 inhib, PAD4 FP inh, GSTO1 counter)
CCOC(=O)c1c(C)oc2c1C(=O)c1ccccc1C2=O	Apaf1 inhib 69, GSTO1 counter 66 | GSTO1 inh conf 64 | Apaf-1 inh conf 68 | Rh110 quench inactive | Apaf1 inh interf inactive
Cc1c(C(=O)c2ccc(F)cc2F)c2ccccn2c1CCC#N	Apaf1 inhib 63, GSTO1 counter 39 | GSTO1 inh conf inactive | Apaf-1 inh conf inactive | Rh110 quench inactive
CCOc1cc(CNc2ccc(S(N)(=O)=O)cc2)cc(Cl)c1OC	none
COc1ccc(C(C)NC(=O)c2ccncc2)cc1OC (stereo unspecified)	none
Cc1cccc(NC2=C/C(=N/S(=O)(=O)c3cccs3)c3ccccc3C2=O)c1	PAD4 FP inh 28, GSTO1 counter 84 (no result: Apaf1 inhib) | GSTO1 inh conf 81 | PAD4 FP conf 40
CCOC(=O)[C@]12CCC=C1N(CCC1=CCCCC1)C(=O)[C@H](CC(=O)N1CCOCC1)C2	none (no result: Apaf1 inhib, PAD4 FP inh, GSTO1 counter)
c1nc(NCC2CCCOC2)c2cc(-c3ccc4c(c3)OCO4)ccc2n1 (stereo unspecified)	none (no result: Apaf1 inhib, PAD4 FP inh, GSTO1 counter)
CCOC(=O)C1(Cc2ccccc2)C(=O)N(CCCN(C)C)c2ccccc21 (stereo unspecified)	none
Cn1c(=O)cc2c3c(c(N4CCCCC4)ccc31)C(=O)c1ccccc1-2	PAD4 FP inh 70, GSTO1 counter 39 | GSTO1 inh conf inactive | PAD4 FP conf 37
COc1ccc2c(c1)CCc1cnc(N)nc1-2	none
